Experimental data collected from several papers.
ALOX5: Polyunsaturated fatty acid 5-lipoxygenase (ALOX5, Homo sapiens, UniProt P09917)
ACE: Angiotensin-converting enzyme (ACE, Oryctolagus cuniculus, UniProt P12822)
dxs: dxs (Pseudomonas aeruginosa, UniProt Q9KGU7)

C=CCOc1ccc(C(=O)/C=C/c2cccc(F)c2)c(OS(C)(=O)=O)c1I — IC50 (ALOX5; enzyme activity, inhibitor): 34.6 µM
CCCCOc1cc(C(=O)NCCN(CC)CC)c2ccccc2n1 — IC50 (PKD2L1 (Homo sapiens, UniProt Q9P0L9, F549I); ion current, inhibitor, patch clamp): 76.2 µM
Cn1c(=O)n(CCCCN2CCC3(CC2)OCc2ccccc23)c2ccccc21 — Ki (Sodium-dependent serotonin transporter (Slc6a4, Rattus norvegicus, UniProt P31652); ligand displacement, radioligand; cell membranes): 2.83 µM
N[C@@H](Cc1c[nH]cn1)C(=O)N[C@@H](CC(=O)O)C(=O)N[C@@H](CS)C(=O)N[C@@H](Cc1ccccc1)C(=O)O — IC50 (ACE; enzyme activity, inhibitor): 4.5 µM
COC(=O)C1=CO[C@@H](O[C@@H]2O[C@H](CO)[C@@H](O)[C@H](O)[C@H]2O)[C@@H]2C(CO)=CC[C@H]12 — Kd (Cystathionine beta-synthase (CBS, Homo sapiens, UniProt P35520); binding, MST): 38.4 µM
CCN1CCN(Cc2ccc(Nc3ncc(F)c(-c4cc(F)c5nc6n(c5c4)[C@H](C)CCC6)n3)nc2)CC1 — IC50 (Multidrug and toxin extrusion protein 2 (SLC47A2, Homo sapiens, UniProt Q86VL8); enzyme activity, inhibitor): 0.0654 µM
CCCCOP(=O)(O)C(C)=O — Ki (dxs; enzyme activity, inhibitor): 1.84 µM
N=C(N)NCCC[C@H](NC(=O)[C@H](Cc1ccccc1)NC(=O)[C@@H]1CCCN1C(=O)[C@H](CO)NC(=O)[C@@H]1CCCN1C(=O)[C@@H](N)Cc1ccccc1)C(=O)O — IC50 (ACE; enzyme activity, inhibitor): 81.3 µM
CC(=O)P(=O)(O)OCCc1cn([C@H](Cc2ccccc2)C(=O)O)nn1 — Ki (dxs; enzyme activity, inhibitor): 2.6 µM
CC(C)C[C@H](N)C(=O)N[C@@H](Cc1c[nH]c2ccccc12)C(=O)N[C@@H](CC(=O)O)C(=O)N1CCC[C@H]1C(=O)N1CCC[C@H]1C(=O)N[C@@H](CCC(=O)O)C(=O)NCC(=O)N[C@@H](C)C(=O)N1CCC[C@H]1C(=O)O — IC50 (ACE; enzyme activity, inhibitor): 207 µM
C=CCOc1ccc(C(=O)/C=C/c2ccc(OC)cc2)c(OS(C)(=O)=O)c1I — IC50 (ALOX5; enzyme activity, inhibitor): 38.3 µM
COc1ccc(CCCCC(=O)C(F)(F)C(F)(F)F)cc1 — IC50 (Cytosolic phospholipase A2 (PLA2G4A, Homo sapiens, UniProt P47712); enzyme activity, inhibitor): 26.2 µM
COc1cc2c(cc1OC)CN(CCc1ccc(NC(=O)c3cccc4c(=O)c5cccc(OC)c5[nH]c34)cc1)CC2 — Ki (Mu-type opioid receptor (OPRM1, Homo sapiens, UniProt P35372); cell-free assay): > 10 µM
